Measured values published in ChEMBL document CHEMBL2163282, “Discovery and characterization of AZD9272 and AZD6538-Two novel mGluR5 negative allosteric modulators selected for clinical development” (Bioorg Med Chem Lett, 2012).
≈ marks a conversion by molar mass, not a printed value.

Tests used:
[1] = molecular target: T1, Metabotropic glutamate receptor 5 (Homo sapiens, UniProt P41594); assay: Negative allosteric modulation of human recombinant mGluR5 expressed in HEK293 cells expressing GLAST assessed as inhibition of DHPG-induced intracellular Ca2+ level after 30 mins by FLIPR assay
Target sequence in this assay (P41594 whole entry): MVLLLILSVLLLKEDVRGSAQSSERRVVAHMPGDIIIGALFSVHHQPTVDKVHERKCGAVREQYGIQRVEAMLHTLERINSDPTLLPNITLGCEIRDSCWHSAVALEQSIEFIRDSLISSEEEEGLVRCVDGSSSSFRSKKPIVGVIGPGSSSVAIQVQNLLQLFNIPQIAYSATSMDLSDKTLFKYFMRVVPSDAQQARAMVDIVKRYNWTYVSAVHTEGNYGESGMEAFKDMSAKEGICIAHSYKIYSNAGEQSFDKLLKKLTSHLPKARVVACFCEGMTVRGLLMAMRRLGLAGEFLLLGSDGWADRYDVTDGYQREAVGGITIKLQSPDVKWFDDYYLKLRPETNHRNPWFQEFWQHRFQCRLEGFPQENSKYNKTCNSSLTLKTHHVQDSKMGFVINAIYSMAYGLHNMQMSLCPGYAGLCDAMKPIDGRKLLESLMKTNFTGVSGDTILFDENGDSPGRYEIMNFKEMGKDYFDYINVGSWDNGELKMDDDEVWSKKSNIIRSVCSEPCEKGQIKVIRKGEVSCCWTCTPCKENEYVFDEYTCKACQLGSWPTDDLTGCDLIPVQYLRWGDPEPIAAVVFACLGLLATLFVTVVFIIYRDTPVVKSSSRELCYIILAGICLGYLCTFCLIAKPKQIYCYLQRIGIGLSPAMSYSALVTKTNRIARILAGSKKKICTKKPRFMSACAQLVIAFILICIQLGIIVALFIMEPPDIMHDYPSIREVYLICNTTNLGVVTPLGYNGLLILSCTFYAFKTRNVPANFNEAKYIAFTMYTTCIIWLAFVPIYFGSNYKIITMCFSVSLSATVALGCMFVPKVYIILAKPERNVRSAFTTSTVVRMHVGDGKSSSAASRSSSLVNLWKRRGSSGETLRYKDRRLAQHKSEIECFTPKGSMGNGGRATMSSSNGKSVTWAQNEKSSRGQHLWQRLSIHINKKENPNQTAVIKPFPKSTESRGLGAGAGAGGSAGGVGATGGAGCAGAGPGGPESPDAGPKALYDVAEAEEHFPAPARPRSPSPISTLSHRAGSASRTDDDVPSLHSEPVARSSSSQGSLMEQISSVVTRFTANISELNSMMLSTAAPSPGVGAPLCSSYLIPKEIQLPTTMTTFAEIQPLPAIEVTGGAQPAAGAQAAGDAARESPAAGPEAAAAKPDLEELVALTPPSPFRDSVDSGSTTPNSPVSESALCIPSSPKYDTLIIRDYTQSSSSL

[2] = Intrinsic clearance in rat liver microsomes; format: ADME, Microsome; details: read-out: CLH
In short: (§1)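 Intrinsic clearance was determined in human or rat microsomes and expressed per min per mg protein.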

[3] = Equilibrium solubility of the compound […]; format: physicochemical
In short: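 Solubility was measured by a dried-DMSO rapid-throughput method.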

[4] = Intrinsic clearance in human liver microsomes; format: ADME, Microsome; details: read-out: CLH; in short: as §1
[5] = molecular target: T1, Metabotropic glutamate receptor 5; assay: Binding affinity to human mGluR5 expressed in HEK293 cell membranes expressing GLAST assessed as per mg of protein after 1 hr by scintillation counter
Target sequence in this assay (P41594 21-1212 limits assumed): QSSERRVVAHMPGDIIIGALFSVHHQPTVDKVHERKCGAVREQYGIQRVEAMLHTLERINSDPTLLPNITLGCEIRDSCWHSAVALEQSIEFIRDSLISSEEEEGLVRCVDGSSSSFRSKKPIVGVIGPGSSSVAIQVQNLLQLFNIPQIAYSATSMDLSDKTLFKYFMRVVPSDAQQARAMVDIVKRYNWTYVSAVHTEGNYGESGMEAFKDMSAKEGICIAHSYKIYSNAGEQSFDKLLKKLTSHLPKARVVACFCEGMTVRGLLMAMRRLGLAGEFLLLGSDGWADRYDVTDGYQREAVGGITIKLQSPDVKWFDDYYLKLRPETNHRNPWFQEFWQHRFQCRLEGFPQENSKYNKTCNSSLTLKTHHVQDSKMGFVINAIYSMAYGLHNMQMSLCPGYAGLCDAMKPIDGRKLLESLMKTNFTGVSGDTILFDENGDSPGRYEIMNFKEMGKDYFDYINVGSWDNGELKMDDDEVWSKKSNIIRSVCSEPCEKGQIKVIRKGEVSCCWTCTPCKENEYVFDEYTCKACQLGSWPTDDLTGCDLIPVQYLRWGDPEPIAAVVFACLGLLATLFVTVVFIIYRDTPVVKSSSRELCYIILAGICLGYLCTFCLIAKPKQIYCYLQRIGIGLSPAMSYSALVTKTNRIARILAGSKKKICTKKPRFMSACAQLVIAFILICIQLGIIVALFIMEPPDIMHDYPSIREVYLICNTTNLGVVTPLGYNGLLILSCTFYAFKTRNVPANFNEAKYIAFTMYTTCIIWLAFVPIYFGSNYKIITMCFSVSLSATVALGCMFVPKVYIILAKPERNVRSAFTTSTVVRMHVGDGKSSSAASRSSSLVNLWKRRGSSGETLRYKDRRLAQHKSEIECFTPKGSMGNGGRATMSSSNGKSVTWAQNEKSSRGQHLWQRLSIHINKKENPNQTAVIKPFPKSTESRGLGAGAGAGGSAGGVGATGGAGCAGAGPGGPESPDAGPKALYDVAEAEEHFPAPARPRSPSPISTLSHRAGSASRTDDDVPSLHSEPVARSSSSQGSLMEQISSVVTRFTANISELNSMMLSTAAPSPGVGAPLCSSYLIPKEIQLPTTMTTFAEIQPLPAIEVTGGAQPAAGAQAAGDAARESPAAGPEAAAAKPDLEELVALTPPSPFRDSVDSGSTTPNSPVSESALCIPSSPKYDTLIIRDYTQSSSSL

Brain = assay: Drug uptake in Sprague-Dawley rat brain at 10 and 30 nmol/kg, iv administered as infusion after 5 mins by autoradiographic analysis; format: ADME, organism-based; details: in vivo
In short: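 Rats were dosed intravenously with [3H]AZD9272 at 10 or 30 nmol/kg. Five minutes later, brains were removed and sectioned sagittally. Radiolabel distribution was assessed by conventional autoradiography.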

[6] = molecular target: T1, Metabotropic glutamate receptor 5; assay: Binding affinity to human mGluR5 expressed in HEK293 cell membranes expressing GLAST by scintillation counting
Target sequence in this assay (P41594 whole entry): as the sequence (P41594 whole entry) above

[7] = molecular target: T1, Metabotropic glutamate receptor 5; assay: Binding affinity to human mGluR5 expressed in HEK293 cell membranes expressing GLAST after 1 hr by scintillation counter in presence of 10 nM MPEP
In short: (§2)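 [3H]AZD9272 equilibrium saturation binding on membranes from human mGluR5-GHEK cells (HEK293 stably expressing glutamate/aspartate transporter), run without MPEP or with 10 or 20 nM MPEP; filtration termination; Kd and Bmax (pmol/mg protein) derived per assay, three separate assays.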
Target sequence in this assay (P41594 whole entry): as above

[8] = molecular target: Metabotropic glutamate receptor 5 (Rattus norvegicus, UniProt P31424); assay: Binding affinity to mGluR5 in Sprague-Dawley rat striatum after 60 mins by autoradiographic analysis
[9] = molecular target: T1, Metabotropic glutamate receptor 5; assay: Binding affinity to human mGluR5 expressed in HEK293 cell membranes expressing GLAST after 1 hr by scintillation counter in presence of 20 nM MPEP; in short: as §2
Target sequence in this assay (P41594 whole entry): as above

[10] = molecular target: T1, Metabotropic glutamate receptor 5; assay: Binding affinity to human mGluR5 expressed in HEK293 cell membranes expressing GLAST after 1 hr by scintillation counter in absence of MPEP; in short: as §2
Target sequence in this assay (P41594 whole entry): as above

Metabotropic glutamate receptor 5 (Rattus norvegicus, UniProt P31424), sequence (P31424 whole entry): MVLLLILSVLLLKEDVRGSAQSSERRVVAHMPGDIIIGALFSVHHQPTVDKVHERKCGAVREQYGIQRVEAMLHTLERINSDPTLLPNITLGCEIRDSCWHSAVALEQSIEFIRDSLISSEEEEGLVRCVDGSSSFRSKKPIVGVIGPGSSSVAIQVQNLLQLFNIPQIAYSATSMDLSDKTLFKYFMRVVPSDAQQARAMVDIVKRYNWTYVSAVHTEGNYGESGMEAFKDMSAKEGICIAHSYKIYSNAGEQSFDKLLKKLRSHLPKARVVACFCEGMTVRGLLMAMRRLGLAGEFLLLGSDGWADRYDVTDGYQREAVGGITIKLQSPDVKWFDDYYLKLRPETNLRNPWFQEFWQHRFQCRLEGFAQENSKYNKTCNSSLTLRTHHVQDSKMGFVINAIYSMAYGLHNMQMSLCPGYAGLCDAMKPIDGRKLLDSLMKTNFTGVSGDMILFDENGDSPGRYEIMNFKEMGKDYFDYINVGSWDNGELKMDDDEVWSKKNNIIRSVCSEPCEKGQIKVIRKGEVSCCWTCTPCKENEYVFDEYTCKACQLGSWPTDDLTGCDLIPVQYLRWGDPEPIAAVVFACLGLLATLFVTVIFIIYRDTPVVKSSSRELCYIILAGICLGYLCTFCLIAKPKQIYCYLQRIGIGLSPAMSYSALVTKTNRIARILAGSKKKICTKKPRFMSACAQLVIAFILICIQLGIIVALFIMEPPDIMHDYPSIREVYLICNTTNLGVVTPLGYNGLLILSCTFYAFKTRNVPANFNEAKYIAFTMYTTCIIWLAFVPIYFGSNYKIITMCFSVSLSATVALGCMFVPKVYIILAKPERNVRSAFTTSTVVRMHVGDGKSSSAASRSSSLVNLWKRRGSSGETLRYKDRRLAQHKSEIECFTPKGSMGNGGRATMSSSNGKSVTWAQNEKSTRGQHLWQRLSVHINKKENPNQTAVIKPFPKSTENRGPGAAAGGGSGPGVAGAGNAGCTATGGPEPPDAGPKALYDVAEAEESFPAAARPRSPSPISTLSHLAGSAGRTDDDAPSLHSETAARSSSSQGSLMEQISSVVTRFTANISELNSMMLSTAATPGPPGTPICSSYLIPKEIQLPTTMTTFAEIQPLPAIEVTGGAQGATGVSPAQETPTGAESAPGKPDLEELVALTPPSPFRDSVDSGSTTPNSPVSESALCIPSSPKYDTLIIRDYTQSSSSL

| SMILES | IC50 [1] | also measured |
| --- | --- | --- |
| FC(F)(F)c1cc(-c2nc(-c3ccccn3)no2)cc(C(F)(F)F)c1 | > 10000 nM | – |
| Clc1ccc(-c2nc(-c3ccccn3)no2)cc1Cl | > 10000 nM | – |
| Clc1ccc(-c2nc(-c3ccccn3)no2)cc1 | > 10000 nM | – |
| NC(=O)c1ccccc1-c1nc(-c2ccccn2)no1 | 3300 nM | – |
| N#Cc1cc(F)cc(-c2nc(-c3ncccn3)no2)c1 | 1100 nM | – |
| COc1cccc(-c2nc(-c3ccccn3)no2)c1 | 540 nM | – |
| Cc1cccc(C#Cc2ccccc2)n1 | – | Bmax [5]: 4.4 pmol |
| Fc1cccc(-c2nc(-c3ccccn3)no2)c1 | 845 nM | – |
| Clc1ccc(-c2nc(-c3ccccn3)no2)c(Cl)c1 | 1700 nM | – |
| FC(F)(F)Oc1cccc(-c2nc(-c3ccccn3)no2)c1 | 700 nM | – |
| N#Cc1cc(F)cc(-c2nc(-c3cnccn3)no2)c1 | 4700 nM | – |
| [3H]c1c(F)cc(-c2nc(-c3ccc(F)cn3)no2)cc1C#N | – | Drug uptake (Brain): Active; Kd [6]: 2.8 nM; Kd [7]: 5.5 nM; Kd [8]: 9.4 nM; Kd [9]: 7.2 nM; Kd [10]: 3.8 nM |

More lines, in order of falling IC50 [1], values ahead:

| IC50 [1] | SMILES | also measured |
| --- | --- | --- |
| 443 nM | Cc1cccc(-c2nc(-c3ccccn3)no2)c1 | – |
| 436 nM | Clc1ccccc1-c1nc(-c2ccccn2)no1 | – |
| 274 nM | Clc1cccc(-c2nc(-c3ccccn3)no2)c1Cl | – |
| 236 nM | O=[N+]([O-])c1cccc(-c2nc(-c3ccccn3)no2)c1 | – |
| 176 nM | N#Cc1cc(C#N)cc(-c2nc(-c3ccccn3)no2)c1 | – |
| 154 nM | Fc1cc(F)cc(-c2nc(-c3ccccn3)no2)c1 | – |
| 142 nM | Clc1cc(Cl)cc(-c2nc(-c3ccccn3)no2)c1 | – |
| 118 nM | Brc1cccc(-c2nc(-c3ccccn3)no2)c1 | – |
| 116 nM | Clc1cccc(-c2nc(-c3ccccn3)no2)c1 | – |
| 61 nM | N#Cc1cc(F)cc(-c2ccc(-c3ccccn3)o2)c1 | – |
| 25 nM | N#Cc1cc(F)cc(-c2nc(-c3ccccn3)no2)c1 | microsomal CLint [2]: 29 µL/min/mg; solubility [3]: 78.1 µM (≈ 20.8 µg/mL); microsomal CLint [4]: 92 µL/min/mg |
| 23 nM | N#Cc1cc(F)cc(-c2noc(-c3ccccn3)n2)c1 | – |
| 22 nM | N#Cc1cc(F)cc(-c2nc(-c3ccccn3)co2)c1 | – |
